What was measured:
[1] = target: Calcium/calmodulin-dependent protein kinase type II subunit alpha (Homo sapiens) (UniProt Q9UQM7); experiment: Inhibition of CamK2alpha (unknown origin) at 1 uM by FRET assay relative to control
[2] = organism: Homo sapiens; experiment: Binding affinity to BZD receptor (unknown origin) at 10 uM relative to control
Procedure, shortened: (§1)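 Broad radioligand-binding and enzyme screening panel covering 42 targets (biogenic amine and neuropeptide receptors, ion channels, neurotransmitter transporters, acetylcholinesterase). Single test concentration of 10 μM. Results expressed as binding relative to control, with a hit defined as >50% of control.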

[3] = target: CDK8/Cyclin C (Homo sapiens) (UniProt P49336+P24863); experiment: Inhibition of recombinant full length His-tagged human CDK8/CyclinC expressed in baculovirus expression system at 1 uM by FRET assay relative to control
[4] = target: Mitogen-activated protein kinase 13 (Homo sapiens) (UniProt O15264); experiment: Inhibition of recombinant full length His-tagged human p38delta expressed in baculovirus expression system at 1 uM by FRET assay relative to control
[5] = target: Vascular endothelial growth factor receptor 2 (Homo sapiens) (UniProt P35968); experiment: Inhibition of recombinant His-tagged human KDR cytoplasmic domain (789 to 1356 residues) expressed in baculovirus expression system at 1 uM by FRET assay relative to control
Procedure, shortened: (§2)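 Single-point screen at 1 μM compound in a 220-kinase panel run by Life Technologies (SelectScreen). Z′-LYTE format: phosphorylation of a labeled peptide substrate read by FRET. Values are reported as percent inhibition.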

[6] = target: Mitogen-activated protein kinase 8 (Homo sapiens, UniProt P45983); experiment: Inhibition of recombinant full length His-tagged human JNK1alpha1 expressed in baculovirus expression system at 1 uM by FRET assay relative to control
[7] = target: Muscle, skeletal receptor tyrosine-protein kinase (Homo sapiens) (UniProt O15146); experiment: Inhibition of recombinant GST-tagged human MUSK cytoplasmic domain expressed in baculovirus expression system at 1 uM by FRET assay relative to control; procedure, shortened: as §2
Chain of Muscle, skeletal receptor tyrosine-protein kinase (Homo sapiens) (O15146 whole entry, the tested form may be a part): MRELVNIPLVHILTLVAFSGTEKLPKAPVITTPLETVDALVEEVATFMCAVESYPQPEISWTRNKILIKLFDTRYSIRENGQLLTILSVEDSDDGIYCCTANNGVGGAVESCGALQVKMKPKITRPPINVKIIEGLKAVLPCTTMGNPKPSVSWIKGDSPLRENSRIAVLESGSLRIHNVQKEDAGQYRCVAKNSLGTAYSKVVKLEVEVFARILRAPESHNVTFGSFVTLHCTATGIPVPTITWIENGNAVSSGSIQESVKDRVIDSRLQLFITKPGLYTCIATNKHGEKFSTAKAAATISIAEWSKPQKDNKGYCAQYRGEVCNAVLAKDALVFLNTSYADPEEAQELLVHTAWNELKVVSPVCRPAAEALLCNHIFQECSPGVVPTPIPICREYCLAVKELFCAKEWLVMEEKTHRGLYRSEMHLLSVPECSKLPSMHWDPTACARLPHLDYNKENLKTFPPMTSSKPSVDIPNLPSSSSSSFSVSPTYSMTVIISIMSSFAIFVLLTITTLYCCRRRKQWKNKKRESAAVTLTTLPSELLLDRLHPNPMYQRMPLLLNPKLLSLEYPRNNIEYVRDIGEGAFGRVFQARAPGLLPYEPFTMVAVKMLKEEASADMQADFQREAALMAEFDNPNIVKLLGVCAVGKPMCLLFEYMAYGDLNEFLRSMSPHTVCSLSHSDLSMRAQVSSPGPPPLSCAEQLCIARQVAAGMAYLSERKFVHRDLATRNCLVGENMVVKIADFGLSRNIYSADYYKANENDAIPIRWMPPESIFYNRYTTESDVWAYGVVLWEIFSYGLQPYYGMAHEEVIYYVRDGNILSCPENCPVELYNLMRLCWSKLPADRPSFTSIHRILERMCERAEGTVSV

[8] = target: Serine/threonine-protein kinase TAO2 (Homo sapiens) (UniProt Q9UL54); experiment: Inhibition of recombinant GST-tagged human TAO2 catalytic domain (1 to 314 residues) expressed in baculovirus expression system at 1 uM by FRET assay relative to control; procedure, shortened: as §2
Chain of Serine/threonine-protein kinase TAO2 (Homo sapiens) (Q9UL54 whole entry, the tested form may be a part): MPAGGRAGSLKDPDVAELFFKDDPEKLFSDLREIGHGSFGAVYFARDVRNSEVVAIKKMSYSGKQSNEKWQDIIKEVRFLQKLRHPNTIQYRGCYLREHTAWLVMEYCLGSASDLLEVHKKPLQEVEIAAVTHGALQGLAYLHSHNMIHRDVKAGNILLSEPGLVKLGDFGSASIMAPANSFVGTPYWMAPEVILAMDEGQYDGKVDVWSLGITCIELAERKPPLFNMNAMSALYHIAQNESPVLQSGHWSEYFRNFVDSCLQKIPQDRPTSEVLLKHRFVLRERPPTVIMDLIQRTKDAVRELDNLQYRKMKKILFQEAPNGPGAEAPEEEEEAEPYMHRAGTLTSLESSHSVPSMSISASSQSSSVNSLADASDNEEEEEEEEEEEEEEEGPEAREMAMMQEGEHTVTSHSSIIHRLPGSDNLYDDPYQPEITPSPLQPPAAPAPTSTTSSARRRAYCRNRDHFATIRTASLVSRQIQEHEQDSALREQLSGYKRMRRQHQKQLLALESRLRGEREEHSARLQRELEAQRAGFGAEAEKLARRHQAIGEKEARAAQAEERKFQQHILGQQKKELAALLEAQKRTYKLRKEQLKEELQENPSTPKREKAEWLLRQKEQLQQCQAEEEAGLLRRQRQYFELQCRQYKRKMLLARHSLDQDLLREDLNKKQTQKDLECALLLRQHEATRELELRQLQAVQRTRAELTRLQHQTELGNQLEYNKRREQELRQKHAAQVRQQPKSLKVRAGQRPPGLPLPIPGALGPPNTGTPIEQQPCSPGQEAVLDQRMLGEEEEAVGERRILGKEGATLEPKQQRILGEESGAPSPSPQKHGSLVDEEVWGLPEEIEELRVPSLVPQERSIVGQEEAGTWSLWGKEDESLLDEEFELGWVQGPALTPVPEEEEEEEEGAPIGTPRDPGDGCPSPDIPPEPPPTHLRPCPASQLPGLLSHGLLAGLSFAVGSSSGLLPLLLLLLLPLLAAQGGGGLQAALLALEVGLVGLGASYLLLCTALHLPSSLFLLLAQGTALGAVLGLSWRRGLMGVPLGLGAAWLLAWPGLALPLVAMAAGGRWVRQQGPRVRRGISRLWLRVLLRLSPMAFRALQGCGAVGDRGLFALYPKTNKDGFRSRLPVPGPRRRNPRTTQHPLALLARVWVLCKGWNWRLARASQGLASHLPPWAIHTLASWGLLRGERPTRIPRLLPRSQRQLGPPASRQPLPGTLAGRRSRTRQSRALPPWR

[9] = target: Platelet-derived growth factor receptor alpha (Homo sapiens) (UniProt P16234); experiment: Inhibition of recombinant GST-tagged human PDGFRalpha cytoplasmic domain expressed in baculovirus expression system at 1 uM by FRET assay relative to control; procedure, shortened: as §2
[10] = target: Wee1-like protein kinase (Homo sapiens) (UniProt P30291); experiment: Inhibition of recombinant N-terminal full length GST-tagged human WEE1 expressed in baculovirus expression system at 1 uM by FRET assay relative to control
Procedure, shortened: (§3)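 Single-concentration screen at 1 μM in Life Technologies SelectScreen, across a 220-kinase panel. Z′-LYTE format measures phosphorylation of a labeled peptide by FRET. Results are reported as percent inhibition.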

[11] = target: Sphingosine kinase 1 (Homo sapiens) (UniProt Q9NYA1); experiment: Inhibition of recombinant full length GST-tagged human SPHK1 expressed in baculovirus expression system at 1 uM by FRET assay relative to control; procedure, shortened: as §3
Chain of Sphingosine kinase 1 (Homo sapiens) (Q9NYA1 whole entry): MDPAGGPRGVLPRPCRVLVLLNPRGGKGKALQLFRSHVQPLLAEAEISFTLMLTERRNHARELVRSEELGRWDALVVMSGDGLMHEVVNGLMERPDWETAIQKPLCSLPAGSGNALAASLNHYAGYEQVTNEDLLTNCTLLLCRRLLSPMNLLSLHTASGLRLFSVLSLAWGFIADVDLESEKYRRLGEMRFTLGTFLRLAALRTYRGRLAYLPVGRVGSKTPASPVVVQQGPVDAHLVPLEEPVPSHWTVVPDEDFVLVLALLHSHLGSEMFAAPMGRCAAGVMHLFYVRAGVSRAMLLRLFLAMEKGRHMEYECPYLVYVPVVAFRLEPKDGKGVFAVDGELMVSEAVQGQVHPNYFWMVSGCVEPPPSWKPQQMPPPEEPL

[12] = target: NUAK family SNF1-like kinase 1 (Homo sapiens) (UniProt O60285); experiment: Inhibition of recombinant full length His-tagged human ARK5 expressed in baculovirus expression system at 1 uM by FRET assay relative to control
[13] = target: Homeodomain-interacting protein kinase 2 (Homo sapiens) (UniProt Q9H2X6); experiment: Inhibition of recombinant GST-tagged human HIPK2 catalytic domain expressed in baculovirus expression system at 1 uM by FRET relative to control; procedure, shortened: as §2
[14] = target: T1, Mitogen-activated protein kinase kinase kinase 12 (Homo sapiens, UniProt Q12852); experiment: Binding affinity to N-terminally GST-tagged wild type human DLK (1 to 520 residues) expressed in sf21 insect cells using N-terminally His-tagged MKK4 K131M as substrate after 60 mins in presence of ATP by TR-FRET assay
T1 sequence (Q12852 whole entry): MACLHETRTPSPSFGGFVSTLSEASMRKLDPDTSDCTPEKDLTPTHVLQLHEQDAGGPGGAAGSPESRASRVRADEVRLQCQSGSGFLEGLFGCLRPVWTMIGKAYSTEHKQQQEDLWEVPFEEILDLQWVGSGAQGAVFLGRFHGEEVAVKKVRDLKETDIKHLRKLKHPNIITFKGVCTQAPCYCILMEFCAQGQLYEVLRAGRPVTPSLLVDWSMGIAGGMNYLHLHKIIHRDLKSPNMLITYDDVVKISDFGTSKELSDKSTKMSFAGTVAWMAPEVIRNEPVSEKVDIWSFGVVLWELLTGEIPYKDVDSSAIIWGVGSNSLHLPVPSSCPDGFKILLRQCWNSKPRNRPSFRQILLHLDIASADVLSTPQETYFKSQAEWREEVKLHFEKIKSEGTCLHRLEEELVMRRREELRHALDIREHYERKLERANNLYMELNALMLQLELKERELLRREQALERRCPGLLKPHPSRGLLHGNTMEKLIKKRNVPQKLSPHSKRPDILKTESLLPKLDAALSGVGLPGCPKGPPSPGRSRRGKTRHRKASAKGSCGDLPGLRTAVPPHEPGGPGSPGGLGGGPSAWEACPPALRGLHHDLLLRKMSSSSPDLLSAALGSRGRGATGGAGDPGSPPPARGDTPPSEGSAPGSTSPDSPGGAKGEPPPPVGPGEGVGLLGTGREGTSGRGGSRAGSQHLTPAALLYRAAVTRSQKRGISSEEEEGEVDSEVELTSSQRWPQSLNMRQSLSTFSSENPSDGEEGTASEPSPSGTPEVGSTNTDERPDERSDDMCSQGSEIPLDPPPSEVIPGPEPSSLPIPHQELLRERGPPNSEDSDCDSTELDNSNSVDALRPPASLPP

[15] = target: Macrophage-stimulating protein receptor (Homo sapiens) (UniProt Q04912); experiment: Inhibition of recombinant GST-tagged human Ron cytoplasmic domain ([…] to 1400 residues) expressed in baculovirus expression system at 1 uM by FRET assay relative to control; procedure, shortened: as §2
Chain of Macrophage-stimulating protein receptor (Homo sapiens) (Q04912 25-304 limits assumed): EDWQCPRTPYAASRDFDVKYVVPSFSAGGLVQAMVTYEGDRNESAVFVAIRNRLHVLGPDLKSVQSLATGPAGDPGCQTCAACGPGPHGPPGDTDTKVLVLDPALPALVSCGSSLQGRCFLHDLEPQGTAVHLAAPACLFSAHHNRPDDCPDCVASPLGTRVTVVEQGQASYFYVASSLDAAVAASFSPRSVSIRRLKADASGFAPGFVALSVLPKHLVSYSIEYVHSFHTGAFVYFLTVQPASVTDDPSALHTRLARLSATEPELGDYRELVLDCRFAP
Chain of Macrophage-stimulating protein receptor (Homo sapiens) (Q04912 310-1400 limits assumed): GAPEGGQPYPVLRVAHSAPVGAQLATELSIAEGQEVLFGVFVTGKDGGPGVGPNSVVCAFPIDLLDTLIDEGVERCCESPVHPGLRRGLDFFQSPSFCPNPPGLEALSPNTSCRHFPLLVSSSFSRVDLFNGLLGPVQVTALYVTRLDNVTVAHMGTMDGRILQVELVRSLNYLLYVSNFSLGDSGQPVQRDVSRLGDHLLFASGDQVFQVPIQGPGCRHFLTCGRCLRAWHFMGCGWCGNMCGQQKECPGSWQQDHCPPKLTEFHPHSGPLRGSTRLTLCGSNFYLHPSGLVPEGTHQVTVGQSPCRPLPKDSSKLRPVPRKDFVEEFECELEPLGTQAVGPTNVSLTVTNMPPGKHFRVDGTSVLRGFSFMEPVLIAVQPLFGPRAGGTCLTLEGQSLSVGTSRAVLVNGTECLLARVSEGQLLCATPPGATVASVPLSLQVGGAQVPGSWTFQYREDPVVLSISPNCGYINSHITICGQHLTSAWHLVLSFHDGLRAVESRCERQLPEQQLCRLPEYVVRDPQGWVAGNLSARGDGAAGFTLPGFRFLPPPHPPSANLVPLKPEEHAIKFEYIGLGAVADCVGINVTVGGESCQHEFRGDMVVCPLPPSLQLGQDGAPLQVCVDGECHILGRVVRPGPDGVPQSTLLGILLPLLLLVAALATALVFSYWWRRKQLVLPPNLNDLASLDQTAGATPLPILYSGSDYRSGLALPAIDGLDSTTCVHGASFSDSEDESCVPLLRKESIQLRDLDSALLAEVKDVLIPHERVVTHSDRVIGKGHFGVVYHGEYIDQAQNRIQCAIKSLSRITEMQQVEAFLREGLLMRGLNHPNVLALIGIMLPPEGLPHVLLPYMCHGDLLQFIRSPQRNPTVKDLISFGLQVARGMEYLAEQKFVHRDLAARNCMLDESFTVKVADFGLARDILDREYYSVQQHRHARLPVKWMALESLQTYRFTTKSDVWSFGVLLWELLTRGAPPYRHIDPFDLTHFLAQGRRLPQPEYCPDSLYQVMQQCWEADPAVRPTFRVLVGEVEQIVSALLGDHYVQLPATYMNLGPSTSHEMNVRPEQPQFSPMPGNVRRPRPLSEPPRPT

[16] = target: Adrenergic receptor alpha-2 (Homo sapiens) (UniProt P08913+P18825+P18089); experiment: Binding affinity to alpha2 adrenergic receptor (unknown origin) at 10 uM relative to control; assay type: protein assay; procedure, shortened: as §1
[17] = target: Tyrosine-protein kinase JAK1 (Homo sapiens) (UniProt P23458); experiment: Inhibition of recombinant GST-tagged human JAK1 catalytic domain (866 to 1154 residues) expressed in baculovirus expression system at 1 uM by FRET relative to control; procedure, shortened: as §2
Chain of Tyrosine-protein kinase JAK1 (Homo sapiens) (P23458 whole entry, the tested form may be a part): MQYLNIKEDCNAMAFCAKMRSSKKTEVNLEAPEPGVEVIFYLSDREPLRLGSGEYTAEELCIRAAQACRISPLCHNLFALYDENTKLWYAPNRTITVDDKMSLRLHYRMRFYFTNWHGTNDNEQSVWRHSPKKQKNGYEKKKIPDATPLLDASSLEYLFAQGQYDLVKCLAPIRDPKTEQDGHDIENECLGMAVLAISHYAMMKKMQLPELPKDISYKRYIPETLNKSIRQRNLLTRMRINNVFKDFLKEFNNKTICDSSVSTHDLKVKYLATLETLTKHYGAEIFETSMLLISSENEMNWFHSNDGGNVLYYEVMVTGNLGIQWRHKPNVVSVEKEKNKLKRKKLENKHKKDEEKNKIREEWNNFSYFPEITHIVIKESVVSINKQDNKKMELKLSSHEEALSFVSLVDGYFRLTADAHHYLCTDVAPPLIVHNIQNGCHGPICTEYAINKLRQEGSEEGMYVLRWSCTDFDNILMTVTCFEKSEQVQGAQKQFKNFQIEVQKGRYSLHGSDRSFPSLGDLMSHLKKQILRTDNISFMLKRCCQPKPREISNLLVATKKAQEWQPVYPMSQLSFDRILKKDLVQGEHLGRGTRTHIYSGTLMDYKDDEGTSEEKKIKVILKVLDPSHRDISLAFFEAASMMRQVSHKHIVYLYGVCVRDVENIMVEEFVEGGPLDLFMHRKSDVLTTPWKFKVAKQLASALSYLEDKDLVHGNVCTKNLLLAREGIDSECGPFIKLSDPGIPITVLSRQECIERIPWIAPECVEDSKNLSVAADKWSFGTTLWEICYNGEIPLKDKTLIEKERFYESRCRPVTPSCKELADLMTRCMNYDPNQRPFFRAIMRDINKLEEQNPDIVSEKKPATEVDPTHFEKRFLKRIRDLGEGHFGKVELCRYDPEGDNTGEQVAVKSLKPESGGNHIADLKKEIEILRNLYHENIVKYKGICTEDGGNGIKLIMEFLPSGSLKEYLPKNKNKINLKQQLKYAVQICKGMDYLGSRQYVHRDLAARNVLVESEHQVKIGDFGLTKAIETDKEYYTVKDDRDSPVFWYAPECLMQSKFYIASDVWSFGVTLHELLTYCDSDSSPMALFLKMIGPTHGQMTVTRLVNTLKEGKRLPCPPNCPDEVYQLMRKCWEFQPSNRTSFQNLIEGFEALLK

[18] = target: Myosin light chain kinase (Homo sapiens) (UniProt Q32MK0); experiment: Inhibition of recombinant human full length N-terminal GST-tagged caMLCK expressed in baculovirus expression system at 1 uM by FRET assay relative to control
[19] = target: Tyrosine-protein kinase ABL1 (Homo sapiens) (UniProt P00519); experiment: Inhibition of recombinant GST/His-tagged human Abl (118 to 535 residues) at 1 uM by FRET assay relative to control; procedure, shortened: as §2

Row | SMILES | inhibition [1] | Activity [2] | inhibition [3] | inhibition [4] | inhibition [5] | inhibition [6] | inhibition [7] | inhibition [8] | inhibition [9] | inhibition [10] | inhibition [11] | inhibition [12] | inhibition [13] | Ki [14] | inhibition [15] | Activity [16] | inhibition [17] | inhibition [18] | inhibition [19]
1 | CC(C)n1nc(-c2cnc(N)c(OC(F)(F)F)c2)cc1[C@H]1[C@@H]2CN(C3COC3)C[C@@H]21 | 2.4% | > 50% | 9.9% | 10.5% | 10.6% | 9.1% | 4% | 0.6% | 7.1% | 4.9% | -0.2% | 30.1% | 18% | 3 nM | 5.9% | > 50% | 6.9% | 0.8% | 10.9%
2 | Nc1ncc(-c2cc([C@H]3[C@@H]4CN(C5COC5)C[C@@H]43)n(CC3CC3)n2)cc1C(F)(F)F | 0.6% | > 50% | 2.4% | 3.8% | 35% | 1.5% | 27.8% | -3.9% | 11.1% | 7.1% | -3.3% | 29.1% | 14.9% | 4 nM | 0.6% | > 50% | 3.9% | 1.3% | 14.9%
